Screens: PubChem, Johns Hopkins Ion Channel Center
RGS4 inh = human RGS4 inhibition. B-score at 10 µM. HEK293 M3R/RGS4 inducible, Fluo-4 calcium flux; hits give high values; triggered by carbachol at its EC20. AID 463165. 310,000 tested, 0.45% active;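 active = B-score, a plate-corrected calcium signal, over three deviations above library mean, with baseline fluorescence within five deviations of library mean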;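 also: RGS4 expression induced by doxycycline in cells with stable M3 receptor; B-score is computed from the integrated fluorescence ratio over baseline after carbachol; higher B-score means a larger calcium signal and so more RGS4 inhibition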
Target sequence (P49798 whole entry, looked up): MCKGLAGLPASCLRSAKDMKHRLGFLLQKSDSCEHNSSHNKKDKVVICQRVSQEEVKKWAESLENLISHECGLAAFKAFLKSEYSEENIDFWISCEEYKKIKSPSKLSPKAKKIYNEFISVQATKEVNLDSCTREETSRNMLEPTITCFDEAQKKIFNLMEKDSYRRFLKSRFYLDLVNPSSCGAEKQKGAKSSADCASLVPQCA
MrgX1 antagonist = antagonists of human MrgX1 receptor | Q96LB2 | B-score at 10 µM | MRGX1-HEK293 calcium flux, Fluo-4, BAM8-22 antagonism; hits give low values | AID 588676 | 310,000 tested, 1.3% active;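 active = calcium-response B-score plate-corrected more than 3 library SD below zero, starting fluorescence within 5 deviations, no agonist response on first addition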;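 also: peak minus trough fluorescence over baseline after final BAM8-22 challenge near maximal dose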
Target sequence (Q96LB2 whole entry, looked up): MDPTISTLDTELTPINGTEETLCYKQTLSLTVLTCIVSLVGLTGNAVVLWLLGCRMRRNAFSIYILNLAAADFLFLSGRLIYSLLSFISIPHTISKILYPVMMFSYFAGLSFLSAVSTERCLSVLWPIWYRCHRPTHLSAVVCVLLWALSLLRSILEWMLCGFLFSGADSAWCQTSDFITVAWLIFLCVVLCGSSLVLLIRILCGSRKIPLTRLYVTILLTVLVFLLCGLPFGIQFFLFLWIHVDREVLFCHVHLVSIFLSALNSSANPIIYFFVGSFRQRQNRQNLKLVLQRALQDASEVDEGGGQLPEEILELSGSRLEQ
MrgX1 allo act = allosterically activates human MrgX1 receptor signaling. B-score at 10 µM. 310,000 tested, 0.63% active. MrgX1-HEK293, Fluo-4 calcium flux, FDSS; hits give high values. AID 588675;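 active = plate-corrected calcium response at least 3 library SD above typical, normal starting fluorescence, not activating the receptor alone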;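 also: compound read alongside a low EC10 to EC30 dose of BAM8-22 agonist; peak minus trough fluorescence over baseline measured at the second addition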
RGS4 act = RGS4 potentiation or activation; 310,000 tested, 0.92% active; HEK293 M3R/inducible RGS4, carbachol calcium flux Fluo4; hits give low values; B-score at 10 µM;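 active = B-score of the integrated calcium signal more than 4 SD below the library mean, with starting fluorescence not abnormally high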;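 also: negative B-score means reduced calcium response which marks RGS4 activation or potentiation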
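Material: M3R-expressing HEK293 line, RGS4 induced by doxycycline | Schedule: Overnight RGS4 induction, 30 min dye load 37 °C, 20 min compound RT | Measured by: Fluo4 fluorescence kinetic imaging of calcium | Read-out: Integrated calcium ratio converted to B score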
MrgX1 ag = agonists of human MrgX1 receptor. MrgX1-HEK293 cells, Fluo-4 calcium fluorescence, agonist mode; hits give high values. B-score at 10 µM. 310,000 tested, 0.44% active. AID 588627;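 active = calcium response B-score plate-corrected fluorescence ratio at least 3 library SD, with starting fluorescence B-score inside 5 SD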
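Assay system: MrgX1-expressing HEK293 cells / Amount: fifteen thousand cells per well / Doses: test compound in the initial addition of three / Timing: cells plated overnight, dye loaded 0.5 h 37 °C, 0.5 h room temperature / Technique: kinetic calcium dye fluorescence, Fluo-4 NW / Control set: positive and negative controls per plate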
RGS4 act valid = confirmation of RGS4 activators. shares compounds with RGS4 act. HEK293 M3R/RGS4 inducible, carbachol calcium flux Fluo4. inhibition, % at 10 µM. 1,100 tested, 89% active;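 active = inhibition above 3 SD of the buffer control wells, cut at about 41% in these data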;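 also: signal is the integrated peak-minus-minimum Fluo4 fluorescence over baseline ratio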
M3R Ca counter = RGS4 activator counter-screen hit in non-induced cells; inhibition, % at 10 µM; shares compounds with RGS4 act; HEK293 M3R non-induced RGS4, Fluo4 calcium flux; after carbachol challenge at its EC90; 1,100 tested, 82% active;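 active = inhibition exceeding 3 SD of buffer-only control wells, cut at about 26% in these data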;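 also: percent drop in integrated peak-minus-baseline over baseline Fluo4 ratio after carbachol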
Hits are given with their value; . = inactive; / = no result given. The list is not random: actives were taken first. Their share in the collection is about 3.5%.

SMILES	RGS4 inh	MrgX1 antagonist	MrgX1 allo act	RGS4 act	MrgX1 ag	RGS4 act valid	M3R Ca counter
CC(CN1CCCCC1)OC(=O)c1ccc2c(c1)OCCO2 (centres undefined)	.	.	.	-11	.	68	33
Cc1ccc2c(c1)C(c1ccccc1)N(C(=O)c1c(F)cccc1Cl)CC(=O)N2 (centres undefined)	.	.	.	.	.	/	/
CCN(CC)CC#CCOC(c1ccccc1)c1ccccc1	.	.	.	-9.2	.	88	57
C/C(CCc1ccc2c(c1)OCO2)=N\N=C1\NC(=O)CC(C(=O)Nc2ccc(Cl)cc2)S1 (centres undefined)	.	.	.	.	.	/	/
O=c1c(-c2ccc3c(c2)OCCO3)coc2cc(O)cc(O)c12	.	.	.	.	.	/	/
O=C(CCC1CCCN(Cc2cccc3c2OCO3)C1)NCc1ccc(F)c(F)c1 (centres undefined)	.	.	.	-9.4	.	50	33
CCC(CC)C1C(C#N)=C(N)Oc2cc(C)oc(=O)c21 (centres undefined)	.	.	.	.	.	/	/
CCCCCCOc1ccc(/C(N)=N/O)cc1	.	.	.	.	.	/	/
COc1ccc(C(=O)Nc2c(N)nc(SCC(=O)N3CCCCCC3)[nH]c2=O)cc1OC	.	.	.	.	.	/	/
Cc1ncc(CO)c2c1Oc1nc(-c3ccccc3)nc(SCC(=O)N3CCCCC3)c1C2	.	.	.	-7.8	.	76	40
O=C(NCCOc1ccc(F)cc1)c1ccccc1SCc1ccccc1	.	.	.	-7.7	.	92	74
CC1=C(C(=O)OCC2CCCO2)C(c2ccccc2)C2=C(CC(C)(C)CC2=O)N1 (centres undefined)	.	.	.	-8.2	.	.	.
c1ccc(COc2ccc(CNCc3cccnc3)cc2)cc1	.	.	.	-13	.	84	42
CCOC(=O)c1c(Nc2ccccc2OCCOC)n[nH]c1C	.	.	.	.	.	/	/
COc1cc(C(O)CO)ccc1O (centres undefined)	/	.	.	/	.	/	/
CC(C)(C)c1ccccc1OCC(=O)Nc1ccccc1C(=O)NCc1cccnc1	.	.	.	-11	.	88	59
CCN(CC(=O)NCc1ccc(Cl)cc1)CC(=O)NC1(C#N)CCCC1	.	.	.	.	.	/	/
COc1ccccc1CNC(=O)C1=CCN(S(=O)(=O)c2ccc(C)cc2)CC1	.	.	.	.	.	/	/
Cc1nc2ccccc2c2oc(C(=O)NCC3COc4ccccc4O3)cc12 (centres undefined)	.	.	.	-11	.	82	42
O=C(NC1CCN(C(=O)Nc2ccc(F)cc2)CC1)c1ccccc1F	.	.	.	.	.	/	/
COC1=C(Nc2ccc(O)cc2)C(=O)c2ccccc2C1=O	.	.	.	.	.	/	/
CC(=O)c1cccc(OCC(=O)N2CCN(c3ccc(C(F)(F)F)cn3)CC2)c1	.	.	.	-11.7	.	.	.
O=C(Nc1cccc(-c2nc3ccccc3s2)c1)c1cccs1	.	.	.	-8.1	.	92	67
OC(CN1CCCCC1)CN(c1ccccc1)c1ccccc1 (centres undefined)	.	.	.	-9.8	.	90	58
CN(C)CCC1Sc2ccccc2Oc2ccccc21 (centres undefined)	.	.	.	-7.6	.	74	84
SMILES	RGS4 inh	MrgX1 antagonist	MrgX1 allo act	RGS4 act	MrgX1 ag	RGS4 act valid	M3R Ca counter
COc1cccc(Nc2ncnc3sccc23)c1	.	.	.	.	.	/	/
COc1ccc(N2C(C)=CS/C2=C(/C#N)c2nnc(N3CCOCC3)n2-c2ccccc2)cc1	.	.	.	.	.	/	/
CN(CC(=O)Nc1ccccc1Sc1ccccc1)C1CCCCC1	.	.	.	-8.2	.	94	89
Cc1nc2nc(SCC(=O)NCCCN3CCCC3)nn2c(C)c1Cc1ccccc1Cl	.	.	.	-8.2	.	78	42
CCOc1ccccc1NC(=O)C1C2CCC3C(CCC21)C3(Cl)Cl (centres undefined)	.	.	.	-7.9	.	.	.
CCCCOc1ccccc1Cn1c(=O)oc2ccc(C)cc21	.	.	.	-7.7	.	92	91
O=C(c1ccc2c(Cl)c3c(nc2c1)CCCC3)N1CCN(c2ccc(F)cc2)CC1	.	.	.	-9.23	.	91.5	86.3
CCCN(Cc1ccc(N(C)C)cc1)CC1CC1	.	.	.	.	.	/	/
CC(C)(C)c1cc(-c2csc(Nc3ccccc3)[n+]2Cc2ccc(C(=O)O)cc2)cc(C(C)(C)C)c1O	.	-9.5	.	-11	.	94	97
COc1ccc(-c2oc3ncnc(NCCN4CCOCC4)c3c2-c2ccc(OC)cc2)cc1	.	.	.	-9.8	.	88	70
CCOC(=O)N1CCC(N2C(=O)c3ccc(C(=O)O)cc3C2=O)CC1	.	.	.	.	.	/	/
O=C(N/N=C/c1cccc([N+](=O)[O-])c1)C1CC(=O)N(c2ccc(F)cc2)C1 (centres undefined)	.	.	.	.	.	/	/
COC(=O)CC1C(=O)NCCN1C(=O)c1ccc(Cl)cc1 (centres undefined)	.	.	.	.	.	/	/
O=C(NCCSCc1ccccc1)c1ccc(C2SCC(=O)N2Cc2ccccc2)cc1 (centres undefined)	.	.	.	-11	.	88	42
Cn1c(=O)c2c(nc(N3CCCCCC3)n2CC(O)COc2ccccc2)n(C)c1=O (centres undefined)	.	.	.	.	.	/	/
O=C(CSc1nnc(COc2ccccc2)o1)Nc1ccc(F)cc1	.	.	.	.	.	/	/
Cc1cccc(NS(=O)(=O)c2ccc(C(=O)N3CCN(c4ccccc4O)CC3)cc2)c1C	.	.	.	-8.3	.	85	70
O=C(O)c1ccc(Cl)c(S(=O)(=O)N2CCCC2)c1	.	.	.	.	.	/	/
C=CCSc1nc2ccccc2n1C(=O)/C=C/c1cc(OC)c(OC)c(OC)c1	.	.	.	.	.	/	/
COc1ccc2[nH]cc(CCNC(C)=O)c2c1	.	.	.	.	.	/	/
CCCc1cc(C(=O)N2CCN(c3ccc(C(F)(F)F)cn3)CC2)sc1C	.	.	.	-10.8	.	83.0	55.8
CCOC(=O)c1sc(Nc2nc3c(OC)cccc3s2)nc1C	.	.	.	-7.8	.	93	79
Cc1c(OCC(=O)NCC2CCC(C(=O)O)CC2)ccc2c(-c3ccccc3)cc(=O)oc12 (centres undefined)	.	.	.	.	.	/	/
O=C(Nc1ccc(Cl)cc1)N(C1=NCCC1)c1ccc(OC(F)F)cc1	.	.	.	-10.2	.	92.5	92.3
Cc1ccc(S(=O)(=O)Nc2cccc(C(=O)NCC(c3ccco3)N(C)C)c2)cc1F (centres undefined)	.	.	.	-8.2	.	66	84
